Data set [1] addresses T1, NAD-dependent protein deacetylase sirtuin-1 (Homo sapiens) (UniProt Q96EB6).
T1 sequence (whole entry): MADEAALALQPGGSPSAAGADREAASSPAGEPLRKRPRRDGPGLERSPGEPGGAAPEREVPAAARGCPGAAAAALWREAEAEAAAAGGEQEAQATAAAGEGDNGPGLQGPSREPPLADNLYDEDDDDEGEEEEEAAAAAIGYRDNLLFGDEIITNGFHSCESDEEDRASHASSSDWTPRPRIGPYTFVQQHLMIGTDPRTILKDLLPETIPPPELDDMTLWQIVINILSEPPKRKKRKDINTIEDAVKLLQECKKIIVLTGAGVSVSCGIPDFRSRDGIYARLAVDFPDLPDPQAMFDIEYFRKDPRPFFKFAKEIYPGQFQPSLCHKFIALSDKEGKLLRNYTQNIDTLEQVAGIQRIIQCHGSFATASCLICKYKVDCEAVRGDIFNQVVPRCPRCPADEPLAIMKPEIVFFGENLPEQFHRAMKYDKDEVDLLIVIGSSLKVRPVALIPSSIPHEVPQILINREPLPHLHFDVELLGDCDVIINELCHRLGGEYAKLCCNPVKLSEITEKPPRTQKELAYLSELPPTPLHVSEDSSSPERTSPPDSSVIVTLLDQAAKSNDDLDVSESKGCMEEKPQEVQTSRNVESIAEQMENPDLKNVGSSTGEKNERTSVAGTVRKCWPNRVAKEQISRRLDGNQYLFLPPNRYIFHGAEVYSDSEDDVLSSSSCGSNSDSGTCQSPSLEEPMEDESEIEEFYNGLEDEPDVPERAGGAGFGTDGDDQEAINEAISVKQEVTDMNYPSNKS
As to the kind of experiment: Activation of SIRT1 (unknown origin) at 10 to 20 ug/mL using Fluor de Lys-SIRT1 peptide by in vitro enzyme-based SIRT1-NAD/NADH assay. The method, boiled down:
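SIRT1 enzyme at 0.02 U/μL in Tris-HCl pH 8.0 buffer with BSA, MgCl2, KCl and NaCl, preincubated with compound for 5 min at room temperature. Reaction started with 500 μM NAD+ and 100 μM Fluor de Lys-SIRT1 substrate (stock solution), run 1 h at room temperature. Quenched with Developer II plus 2 mM nicotinamide for 30 min, then fluorescence read at ex 360/em 450 nm. DMSO and no-enzyme controls.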

Data set [2] has as its target T1, NAD-dependent protein deacetylase sirtuin-1 (Homo sapiens). The experiment in a line: Activation of flag-tagged SIRT1 (unknown origin) expressed in HEK293 cells at 10 to 20 ug/mL after 12 hrs by SIRT1-p53 luciferase reporter gene based assay. It counts as cell-based.
The target is the same in data set [3]. The experiment in a line: Activation of SIRT1 (unknown origin) expressed in HEK293 cells assessed as increase in NAD+/NADH ratio at 10 to 20 ug/mL after 12 hrs. It counts as cell-based. The essentials:
(§1)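 HEK293 cells grown in DMEM with 10% FBS at 37 °C, 5% CO2, and treated with compound for 12 h. NAD+/NADH ratio measured in whole-cell extracts with a red-fluorescence NAD/NADH quantitation kit.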

For data set [4] the target is unchanged. The experiment in a line: Activation of flag-tagged SIRT1 (unknown origin) expressed in HEK293 cells at 2.5 to 5 ug/mL after 12 hrs by SIRT1-p53 luciferase reporter gene based assay. It counts as cell-based.
Data set [5] deals with HEK293. The experiment in a line: Toxicity against HEK293 cells at 10 to 20 ug/ml. It counts as cell-based. Particulars: human.
Data set [6] has as its target T1, NAD-dependent protein deacetylase sirtuin-1 (Homo sapiens). The experiment in a line: Activation of SIRT1 (unknown origin) expressed in HEK293 cells assessed as increase in NAD+/NADH ratio at 2.5 to 5 ug/mL after 12 hrs. The format is cell-based. The essentials: as §1
Data set [7] shares this target. As to the kind of experiment: Activation of flag-tagged SIRT1 (unknown origin) expressed in HEK293 cells after 12 hrs by SIRT1-p53 luciferase reporter gene based assay. It counts as cell-based.

Active and inactive are the calls of the source. The rule behind the calls is not given here.

As for `CC(C)=CCC[C@](C)(O)[C@H]1CC[C@]2(C)[C@@H]1C(=O)C[C@@H]1[C@@]3(C)CCC(=O)C(C)(C)[C@@H]3[C@@H](O)C[C@]12C`, in data set [1], the Activity result is “Dose-dependent effect”. In addition, the result in data set [2] and in data set [3] was Active.

For the compound `CC(C)(O)/C=C/C[C@](C)(O)[C@H]1CC[C@]2(C)[C@@H]1C(=O)C[C@@H]1[C@@]3(C)CCC(=O)C(C)(C)[C@@H]3[C@@H](O)C[C@]12C`, the Activity entry in data set [1] was “Dose-dependent effect”. For the same compound, the result in data set [2] and in data set [3] was Active.

Consider `CC(C)=CC/C=C(\C)[C@H]1CC[C@]2(C)[C@@H]1[C@H](O)C[C@@H]1[C@@]3(C)CC[C@H](O)C(C)(C)[C@@H]3[C@@H](O)C[C@]12C`, for which the Activity entry in data set [1] is “Dose-dependent effect”; in data set [5] it was “Toxic”. Further, the result in data set [4] and in data set [6] was Active.

Take `CC(C)=CCC[C@](C)(O)[C@H]1CC[C@]2(C)[C@@H]1[C@H](O)C[C@@H]1[C@@]3(C)CC[C@H](O[C@@H]4O[C@H](CO)[C@@H](O)[C@H](O)[C@H]4O[C@@H]4O[C@H](CO)[C@@H](O)[C@H](O)[C@H]4O)C(C)(C)[C@@H]3CC[C@]12C`: the figures for the Activity entry in data set [1] and in data set [5] were “Dose-dependent effect” and “Toxic”, respectively. Also, the outcome in data set [4], in data set [6] and in data set [7] was Active.

As for `CC(C)=CCC[C@@](C)(O)[C@H]1CC[C@]2(C)[C@@H]1[C@H](O)C[C@@H]1[C@@]3(C)CC[C@H](O[C@@H]4O[C@H](CO)[C@@H](O)[C@H](O)[C@H]4O[C@@H]4O[C@H](CO)[C@@H](O)[C@H](O)[C@H]4O)C(C)(C)[C@@H]3CC[C@]12C`, in data set [7], the Activity result was “Dose-dependent effect”.
